# hERG rescue: compounds protecting human hERG from proarrhythmic drug block; Q12809; CHO-hERG, FluxOR thallium flux, dofetilide IC70 present; activation (rescue from dofetilide block), less the hit threshold, % at 10 µM; 0.51% of 310,000 active;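 active = activation above the mean of controls blocked by dofetilide plus 5 SD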;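 note: thallium influx through hERG after potassium depolarization seen as dye fluorescence rise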
# KCNQ1 pot: human KCNQ1 channel potentiation or activation. P51787. CHO-K1 KCNQ1, thallium flux FluxOR fluorescence; stronger effect = higher value. B-score at 10 µM. 0.35% of 310,000 active. AID 2648;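 active = fluorescence ratio B-score, a plate-corrected score, at least three library SD, with initial intensity B-score within 5 SD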
#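 Assay system: stable KCNQ1 CHO-K1 line; medium: assay buffer, equal DMSO in all wells; timing: 90 min dye loading and 20 min compound exposure, both at room temperature; technique: kinetic FluxOR thallium fluorescence, 10-s 1-Hz baseline, 110-s post-stimulus read; read-out basis: B score of baseline-normalized fluorescence ratio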
# KCNK3 inh: human KCNK3 channel inhibition, primary screen; CHO-KCNK3 thallium flux, FluxOR fluorescence; stronger effect = lower value; O14649; 0.84% of 340,000 active; AID 602410; B-score at 10 µM;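 active = B-score under library mean minus 4 SD, starting fluorescence ratio at most library mean plus 5 SD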;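 note: more negative B-score means stronger inhibition of thallium flux through KCNK3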
# Target sequence (O14649 whole entry, looked up): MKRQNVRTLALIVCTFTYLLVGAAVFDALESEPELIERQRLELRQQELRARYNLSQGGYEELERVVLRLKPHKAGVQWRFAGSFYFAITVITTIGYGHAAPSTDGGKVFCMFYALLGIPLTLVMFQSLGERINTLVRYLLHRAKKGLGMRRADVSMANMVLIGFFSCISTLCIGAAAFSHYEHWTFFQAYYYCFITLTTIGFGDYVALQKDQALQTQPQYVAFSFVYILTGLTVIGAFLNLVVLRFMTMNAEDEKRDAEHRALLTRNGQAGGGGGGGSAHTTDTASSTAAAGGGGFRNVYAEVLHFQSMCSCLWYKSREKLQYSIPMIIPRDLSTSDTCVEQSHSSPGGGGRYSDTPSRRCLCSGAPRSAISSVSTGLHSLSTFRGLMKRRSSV
# KCNQ1 inh: blocks the human KCNQ1 potassium channel; B-score at 10 µM; CHO-K1 KCNQ1, FluxOR thallium flux fluorescence; stronger effect = higher value; P51787; 1.3% of 310,000 active; AID 2642;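 active = compounds whose thallium flux B-score, printed positive for inhibition, exceeds three library SD while starting fluorescence stays within three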;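 note: channel opened by potassium depolarization with thallium stimulus after 20 min compound exposure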
# KCNK9 inh: blocks the human KCNK9 two-pore domain potassium channel; Q9NPC2; HEK293 KCNK9, FluxOR thallium flux fluorescence; stronger effect = lower value; B-score at 10 µM; 1.2% of 310,000 active;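 active = ratio B-score over 3 SD below the library mean, with starting fluorescence within 5 SD of its mean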;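 note: negative B-score means less thallium flux so channel inhibition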
# Active calls of the source: *; i = inactive; / = no result shown. A selection: hits, their analogues and other compounds. The true share with any hit is near 3.1%.
SMILES,hERG rescue,KCNQ1 pot,KCNK3 inh,KCNQ1 inh,KCNK9 inh
COc1cc(C(C[N+](=O)[O-])c2c(-c3ccccc3)cc3ccccn23)cc(OC)c1OC (stereo unspecified),-4,i,i,i,-7.9*
O=C(O)CN1C(=O)/C(=C\c2ccccc2OCc2ccc(Cl)cc2Cl)SC1=S,-6,i,i,i,i
CCOc1ccc(N2CC(C(=O)Nc3ccc4c(c3)OCCO4)CC2=O)cc1 (stereo unspecified),-15,i,i,i,i
COc1ccccc1OCCCn1cc(C#N)c2ccccc21,-1,i,i,i,i
CC(C)(C)NC(=O)CSc1nc(Cc2ccccc2)nc2ccccc12,-19,i,i,i,i
COc1ccc(C(F)(F)F)cc1N/C=C/c1nnnn1-c1ccc(C)cc1,-12,i,i,i,-6.7*
COc1cccc(CN2CCN(Cc3cc4ccccc4[nH]3)CC2CCO)c1 (stereo unspecified),-10,13*,i,i,i
O=C(N/N=C\c1cn(-c2ccccc2)nc1-c1ccccc1)c1ccc2c(c1)OCO2,-36,i,i,i,-6.8*
CN(c1ccccc1)S(=O)(=O)c1ccc(C(=O)N2CCc3ccccc3C2)cc1,-3,i,i,i,i
OCCN(CCO)c1ccc(C(c2ccccc2Cl)c2ccc(N(CCO)CCO)cc2Cl)c(Cl)c1,-10,11*,i,i,i
COc1ccc(/C=N/NC(=O)c2cc(C)oc2C)cc1OCc1ccccc1,-11,i,i,i,-6.7*
CCOc1cccc(=O)c2c(C)n(-c3ccc(C(=O)O)cc3)c(C)c12,4.8*,i,i,i,i
CCNC(=O)c1cc(Cl)ccc1OC,-9,i,i,i,i
COc1ccc(CCNC(=O)c2cc(-c3ccccn3)nc3ccccc23)cc1,/,/,i,/,/
CC1=C(C(=O)Nc2ccccc2)C(c2ccco2)C(C#N)=C(SCC(=O)OC(C)C)N1 (stereo unspecified),-25,i,-9.8*,i,i
N#C/C(=C\c1c[nH]c2ccc(Br)cc12)c1ccccn1,-13,i,i,i,i
CCN1CCN(CCNC(=O)c2ccc(/C=C3/Sc4ccccc4N(Cc4ccccc4C)C3=O)cc2)CC1,-34,i,i,14*,i
COc1ccccc1C/C(N)=N/OC(=O)COc1ccc(C)cc1,-4,i,i,i,i
COc1ccccc1C(O)(c1ccccc1)c1ccccc1OC,/,/,-10*,/,/
O=C(N1CCN(c2ccccn2)CC1)N1c2ccccc2Sc2ccccc21,-9,i,i,i,-7.6*
COc1ccc(C2CC(O)(c3ccccc3)Oc3cc(OC)c(OC)c(OC)c32)cc1 (stereo unspecified),-7,i,i,i,i
NCC12CC3CC(C1)CC(c1ccc(Cl)cc1)(C3)C2,-37,i,i,i,-7.2*
C=CCn1c(CCC(O)COCCC)n[nH]c1=S (stereo unspecified),-7,i,i,i,i
COc1ccc(/C=N\NC(=S)SCN2C(=O)C3CCC(C)(C2=O)C3(C)C)cc1 (stereo unspecified),0,16*,i,i,i
CS(=O)(=O)c1nsc2nc(=O)c(/C=C3\C=Nc4ccccc43)c(N)n12,32*,i,i,i,i
CC(=O)Oc1ccc2c3c(c(=O)oc2c1C)CCCC3,0,i,i,i,i
Cc1cc(C)c(OCC(=O)OCC(=O)NNC(=O)c2ccccc2F)c(C)c1,/,/,i,/,/
CCCCc1cc(=O)oc2cc(C)cc(OCC(=O)NCc3ccccn3)c12,-16,i,i,i,i
CC12CCCC(CC(=O)O)(C1)NC(=O)C2 (stereo unspecified),/,/,i,/,/

# Compound activity (PubChem)
